Assay outcomes from PubChem BioAssay.
Rows were chosen to be rich in hits. Some 2.7% of all compounds tested hit in one or more screens of this group.
IMP-1 inhibitor: IMP-1 metallo-beta-lactamase inhibitors, primary screen, biochemical, epi-absorbance readout, Pseudomonas aeruginosa enzyme; metallo-beta-lactamase IMP-1 (Pseudomonas aeruginosa); purified IMP-1, nitrocefin hydrolysis, epi-absorbance fluorescence; inhibition, % at 5.6 µM; 0.45% of 290,000 active;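 active means inhibition above the mean plus 3 SD of all compounds in the same screening run, cut at about 4.5% in these data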
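System: Purified IMP-1 | Read-out basis: Percent enzyme inhibition | Controls: IMP-1 with DMSO as 0%, enzyme-free DMSO as 100% | Replicates: One well per compound | Doses: 5.6 µM nominal single concentration | Detection: Epi-absorbance fluorescence, 480 nm excitation, 530 nm emission | Incubation: 25 °C, 15 min preincubation, 25 min reaction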
CTSL1 counter-1: Fasciola hepatica cathepsin L1 inhibitors, primary screen, counter-screen for PFM18AAP inhibitor project, biochemical, QFRET, fluorogenic peptide substrate; recombinant F. hepatica cathepsin L1, Z-Leu-Arg-MCA fluorescence; inhibition, % at 5.96 µM; 0.49% of 300,000 active; AID 1906, 2009;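 active means inhibition above the mean of all tested compounds plus 3 SD, set per screening campaign, cut at about 17% in these data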
PfM18AAP inh-1: PfM18AAP inhibitors, malaria aminopeptidase, primary screen, biochemical, QFRET, recombinant enzyme; M18 aspartyl aminopeptidase (Plasmodium falciparum 3D7); H-Glu-NHMec fluorogenic cleavage; inhibition, % at 7.35 µM; 1.2% of 290,000 active;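 active means inhibition above the campaign mean inhibition over all tested compounds plus 3 SD, cut at about 28% in these data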
VIM-2 inhibitor: VIM-2 metallo-beta-lactamase inhibitors, primary screen, biochemical, epi-absorbance readout, Pseudomonas aeruginosa enzyme | purified VIM-2, nitrocefin hydrolysis, epi-absorbance fluorescence | inhibition, % at 5.6 µM | 0.89% of 290,000 active;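 active means inhibition above the mean of all tested compounds plus 3 SD, cutoff set per screening run, cut at about 7.5% in these data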;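 further: red hydrolysis product quenches plate fluorescence so inhibitors raise well fluorescence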
PfM18AAP inh-2: PfM18AAP inhibitors, malaria aminopeptidase, confirmation, biochemical, QFRET, recombinant enzyme, triplicate | inhibition, % at 7.35 µM | H-Glu-NHMec fluorogenic cleavage | 28% of 2,400 active | shares compounds with PfM18AAP inh-1;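 active means mean inhibition over replicate wells above the hit cutoff set for the earlier primary screen, cut at about 29% in these data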
CTSL1 counter-2: cathepsin L1 inhibitors, retest, confirmation, counter-screen for PFM18AAP inhibitor project, biochemical, QFRET, triplicate | shares compounds with PfM18AAP inh-1 | purified cathepsin L1, Z-Leu-Arg-MCA fluorescence | inhibition, % at 5.96 µM | 2,400 tested, under 10 active | AID 2178, 2009;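 active means average inhibition across replicates above the hit cutoff set in the earlier primary screen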
Target sequence (P07711 whole entry, looked up): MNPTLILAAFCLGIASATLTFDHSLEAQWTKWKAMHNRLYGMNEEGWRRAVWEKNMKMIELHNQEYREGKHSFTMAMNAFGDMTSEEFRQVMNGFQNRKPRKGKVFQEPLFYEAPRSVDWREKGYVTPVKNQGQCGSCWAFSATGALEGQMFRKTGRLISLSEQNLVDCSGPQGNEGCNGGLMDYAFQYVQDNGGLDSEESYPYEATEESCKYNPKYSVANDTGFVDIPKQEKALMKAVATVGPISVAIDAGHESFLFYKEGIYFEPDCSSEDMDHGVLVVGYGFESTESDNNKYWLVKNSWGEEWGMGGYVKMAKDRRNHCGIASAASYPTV
Numbers stand for hits; . = inactive; / = no result shown.

SMILES	IMP-1 inhibitor	CTSL1 counter-1	PfM18AAP inh-1	VIM-2 inhibitor	PfM18AAP inh-2	CTSL1 counter-2
Cc1nc(C)n(CC(C)C(=O)N2CCN(S(=O)(=O)c3ccc(Cl)cc3)CC2)n1 (configuration not stated)	.	.	.	.	/	/
COC(=O)CCC(=O)NC(=S)Nc1ccc(S(=O)(=O)N2CCCC2)cc1	.	.	.	.	/	/
Oc1ccc(-c2csc(Nc3cccc4ccccc34)n2)cc1O	.	.	55	.	.	.
COc1ccc2cc(-c3[nH]ncc3CN3CCCN(c4ccccc4)CC3)ccc2c1	.	.	.	.	/	/
O=c1c2ccccc2sn1-c1ccccc1	.	.	56	.	52	.
COc1cc(/C=N/N(c2ccccc2)c2ccccc2)ccc1O	.	.	.	.	/	/
O=C(NNS(=O)(=O)c1ccc([N+](=O)[O-])cc1)c1ccc([N+](=O)[O-])cc1	.	.	35	.	.	.
COc1ccc(N2CSC3=C(C#N)C(c4ccc(OC)c(OC)c4)CC(=O)N3C2)c(OC)c1 (configuration not stated)	.	.	.	.	/	/
CC1=NN(c2nc(-c3ccccc3)cs2)C(=O)C1	.	.	.	.	/	/
Cc1ccc(C)c(NC(=O)c2ccc(S(=O)(=O)N(C)CC3CCCO3)cc2)c1 (configuration not stated)	.	.	.	.	/	/
COc1ccc(NC(=S)NCCc2ccccc2)c(C)c1	.	.	.	.	/	/
CC(=O)N1CCOc2ccc(S(=O)(=O)N3CCC(C(=O)NCc4ccccc4)CC3)cc21	.	.	.	.	/	/
COc1ccc(C2=C(c3ccc([N+](=O)[O-])cc3)C(=O)OC2)cc1	.	.	.	.	/	/
N#C/C(=C\c1ccc(O)c(O)c1)C(=O)NCCCc1ccccc1	.	.	34	.	.	.
COc1ccc(C2C=C(c3ccc(C)c(C)c3)Nc3ncnn32)c(OC)c1OC (configuration not stated)	.	.	.	.	/	/
COc1ccc(N2CSC3=C(C#N)C(c4cc(OC)ccc4OC)CC(=O)N3C2)c(OC)c1 (configuration not stated)	.	.	.	.	/	/
O=C1NCCCC2c3c(cc(Br)c(O)c3Br)OC12N1CCCCC1 (configuration not stated)	.	.	51	.	.	.
O=C(NNc1nc2c(F)cccc2s1)C1=COCCO1	.	.	44	.	.	.
O=C(N/C(=C/c1ccc([N+](=O)[O-])cc1)C(=O)N1CCCC1)c1ccccc1	.	.	.	.	/	/
CSc1nc2oc3c(c2c2nncn12)CC(C)(C)SC3	.	.	32	.	.	.
CCCC1CCc2c(sc(N)c2C(N)=O)C1 (configuration not stated)	.	.	.	.	/	/
Cc1ccc(/C=C/C(=O)Nc2nn[nH]n2)o1	.	.	51	.	.	.
CCN(CC)c1ccc(/C=N/NC(=S)NC)c(O)c1	.	.	41.2	.	.	.
Cc1cc(C)cc(-n2c(SCC(=O)NCc3ccc4c(c3)OCO4)nc3ccccc3c2=O)c1	.	.	.	.	/	/
COc1cc(/C=N/NC(=S)Nc2cccc(S(=O)(=O)N(C)C)c2)cc(OC)c1O	.	.	43	.	.	.
SMILES	IMP-1 inhibitor	CTSL1 counter-1	PfM18AAP inh-1	VIM-2 inhibitor	PfM18AAP inh-2	CTSL1 counter-2
Cc1ccc(/C=c2\sc3n(c2=O)CN(c2cccc(Br)c2)CN=3)o1	.	.	37.3	.	.	.
O=C(Nc1cccc(Cl)c1Cl)Nn1cnnc1	.	.	84.3	.	76.9	.
CC(=O)c1cc(Cl)ccc1OCc1cccc(S(=O)(=O)N2CCOCC2)c1	/	.	/	/	/	/
Cc1cc(C(F)(F)F)cc(NNC(=O)NC(=O)c2c(F)cccc2Cl)n1	.	.	42	.	.	.
CCOC(=O)c1cc(C(=O)Nc2sc3c(c2C#N)CCCC3)nn1C	.	.	37	.	.	.
COC(=O)CSCC(=O)Nc1nnc(-c2ccccc2C)s1	.	.	.	.	/	/
Cc1ccc(S(=O)(=O)N2Cc3ccccc3CC2C(=O)Nn2cnnc2)cc1 (configuration not stated)	.	.	41.0	.	36.2	.
O=C(COc1ccccc1C(=O)N/N=C\c1ccc(O)c(O)c1)N/N=C/c1ccc(O)c(O)c1	.	.	76	.	74	.
CCN1CCN(CC(O)COc2ccc(C)c(C)c2)CC1 (configuration not stated)	.	.	.	.	/	/
